Source: ChEMBL document CHEMBL1155547, “New aminopropandiol derivatives as orally available and short-acting calcium-sensing receptor antagonists” (Bioorg Med Chem Lett, 2010)
pIC50: −log10 of the molar value. The source made the active and inactive calls. The rule behind the calls is not given here.

Tested on: not listed separately
Assay: Cmax in rat at 10 mg/kg, po
Assay type: ADME, organism-based
Set-up: dose 10 mg/kg, route oral
Conditions: in vivo

Cmax	SMILES
300 nM	Cc1ccccc1[C@H](OC[C@H](O)CNC(C)(C)Cc1ccc2ccccc2c1)C1CC1

Biological target: Cytochrome P450 2D6 (Homo sapiens, UniProt P10635)
Assay: Inhibition of CYP2D6
Assay type: ADME
Conditions: not given

Cytochrome P450 2D6, sequence (P10635 whole entry): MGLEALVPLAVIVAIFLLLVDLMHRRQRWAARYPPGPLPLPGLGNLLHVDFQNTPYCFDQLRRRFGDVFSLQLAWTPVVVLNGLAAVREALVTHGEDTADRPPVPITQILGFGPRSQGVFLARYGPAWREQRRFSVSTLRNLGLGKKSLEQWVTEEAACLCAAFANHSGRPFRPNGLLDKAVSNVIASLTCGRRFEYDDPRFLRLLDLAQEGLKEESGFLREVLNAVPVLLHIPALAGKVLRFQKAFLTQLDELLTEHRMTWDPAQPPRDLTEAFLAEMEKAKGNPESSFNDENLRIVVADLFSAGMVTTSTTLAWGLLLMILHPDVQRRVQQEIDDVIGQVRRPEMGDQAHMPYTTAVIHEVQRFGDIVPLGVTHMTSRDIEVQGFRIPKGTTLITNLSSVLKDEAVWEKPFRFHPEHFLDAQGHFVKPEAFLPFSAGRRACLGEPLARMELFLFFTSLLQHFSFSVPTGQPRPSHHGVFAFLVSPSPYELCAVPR

pIC50	SMILES
6.30	Cc1ccccc1[C@H](OC[C@H](O)CNC(C)(C)Cc1ccc2ccccc2c1)C1CC1

Tested on: not listed separately
Assay: Half life in rat at 10 mg/kg, po
Assay type: ADME, organism-based
Set-up: dose 10 mg/kg, route oral
Conditions: in vivo

half-life	SMILES
120 min	Cc1ccccc1[C@H](OC[C@H](O)CNC(C)(C)Cc1ccc2ccccc2c1)C1CC1

Tested on: Rattus norvegicus
Assay: Increase of plasma PTH (1-84) level in Sprague-Dawley rat at 10 mg/kg, po after 2 hrs by ELISA
Conditions: not given

SMILES	Activity
Cc1ccccc1[C@H](OC[C@H](O)CNC(C)(C)Cc1ccc2ccccc2c1)C1CC1	inactive

Tested on: Rattus norvegicus
Assay: Increase of plasma PTH (1-84) level in Sprague-Dawley rat at 10 mg/kg, po after 30 mins by ELISA
Conditions: not given

SMILES	Activity
Cc1ccccc1[C@H](OC[C@H](O)CNC(C)(C)Cc1ccc2ccccc2c1)C1CC1	Active

Tested on: Rattus norvegicus
Assay: Increase of serum PTH (1-34) level in Sprague-Dawley rat at 100 mg/kg, po after 30 and 60 mins by ELISA
Assay type: functional
Conditions: not given
Procedure, shortened: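 Sprague–Dawley rats (n = 5) were dosed orally at 100 mg/kg. Endogenous PTH 1–34 was measured by rat PTH 1–34 ELISA. The value is the increase over basal level at 30 min and 60 min after dosing.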

SMILES	Activity
CC(C)(Cc1ccc2ccccc2c1)NC[C@@H](O)COc1cccc(Cl)c1C#N	10 pg/mL

Tested on: Rattus norvegicus
Assay: Increase of serum PTH (1-34) level in Sprague-Dawley rat at 100 mg/kg, po after 30 and 60 mins by ELISA relative to NPS 2143
Assay type: functional
Conditions: not given
Procedure, shortened: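 Sprague–Dawley rats (n = 5) were dosed orally at 100 mg/kg. Serum PTH 1–34 rise over basal at 30 and 60 min was measured by rat PTH 1–34 ELISA. The rise was scored against a reference calcilytic given at 100 mg/kg po: ++ >80%, + 50–80%, N.E. <50% of the reference increase.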

SMILES	Activity
CC(OC[C@H](O)CNC(C)(C)Cc1ccc2ccccc2c1)c1ccccc1[N+](=O)[O-] (some centres not stated)	<50%
CC(OC[C@H](O)CNC(C)(C)Cc1ccc2ccccc2c1)c1ccccc1Cl (some centres not stated)	<50%
Cc1ccccc1C(OC[C@H](O)CNC(C)(C)Cc1ccc2ccccc2c1)C1CC1 (some centres not stated)	>80%
CC(OC[C@H](O)CNC(C)(C)Cc1ccc2ccccc2c1)c1cccc(Cl)c1 (some centres not stated)	<50%
COc1ccccc1C(C)OC[C@H](O)CNC(C)(C)Cc1ccc2ccccc2c1 (some centres not stated)	>80%
Cc1ccccc1C(C)OC[C@H](O)CNC(C)(C)Cc1ccc2ccccc2c1 (some centres not stated)	>80%
Cc1cccc(C(C)OC[C@H](O)CNC(C)(C)Cc2ccc3ccccc3c2)c1 (some centres not stated)	50%
Cc1ccc(C(C)OC[C@H](O)CNC(C)(C)Cc2ccc3ccccc3c2)cc1 (some centres not stated)	<50%
COc1ccccc1C(OC[C@H](O)CNC(C)(C)Cc1ccc2ccccc2c1)C1CC1 (some centres not stated)	>80%
CC(OC[C@H](O)CNC(C)(C)Cc1ccc2ccccc2c1)c1ccccc1C#N (some centres not stated)	50%

Biological target: T1, Extracellular calcium-sensing receptor (Homo sapiens, UniProt P41180)
T1 sequence (P41180 whole entry): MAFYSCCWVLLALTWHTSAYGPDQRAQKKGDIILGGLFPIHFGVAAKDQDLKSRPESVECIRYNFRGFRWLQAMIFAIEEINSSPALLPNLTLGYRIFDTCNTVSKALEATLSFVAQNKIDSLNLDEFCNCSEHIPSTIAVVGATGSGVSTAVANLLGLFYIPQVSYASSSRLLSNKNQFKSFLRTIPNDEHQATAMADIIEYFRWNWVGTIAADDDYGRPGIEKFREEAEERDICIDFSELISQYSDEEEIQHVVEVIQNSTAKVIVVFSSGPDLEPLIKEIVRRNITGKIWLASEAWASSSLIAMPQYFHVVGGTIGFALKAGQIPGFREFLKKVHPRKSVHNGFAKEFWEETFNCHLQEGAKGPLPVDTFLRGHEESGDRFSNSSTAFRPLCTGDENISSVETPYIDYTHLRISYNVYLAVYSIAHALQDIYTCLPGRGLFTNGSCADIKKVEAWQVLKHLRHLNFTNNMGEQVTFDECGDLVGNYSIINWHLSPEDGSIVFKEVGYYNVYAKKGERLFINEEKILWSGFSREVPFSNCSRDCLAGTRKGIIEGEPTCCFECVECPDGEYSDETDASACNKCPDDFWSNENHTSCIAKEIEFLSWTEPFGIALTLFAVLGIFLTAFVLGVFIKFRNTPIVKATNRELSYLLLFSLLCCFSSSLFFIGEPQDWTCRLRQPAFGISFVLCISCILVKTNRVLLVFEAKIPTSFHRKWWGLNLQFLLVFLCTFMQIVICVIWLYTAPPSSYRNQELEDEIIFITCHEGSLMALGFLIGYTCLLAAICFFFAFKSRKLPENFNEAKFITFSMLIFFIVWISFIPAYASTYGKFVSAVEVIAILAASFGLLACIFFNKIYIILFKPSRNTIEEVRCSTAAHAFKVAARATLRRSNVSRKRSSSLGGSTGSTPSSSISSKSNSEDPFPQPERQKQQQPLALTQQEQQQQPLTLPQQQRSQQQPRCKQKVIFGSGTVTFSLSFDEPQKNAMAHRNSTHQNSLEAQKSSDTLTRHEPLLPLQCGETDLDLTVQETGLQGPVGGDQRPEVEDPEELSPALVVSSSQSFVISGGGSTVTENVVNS
Assay: Antagonist activity at human CaSR expressed in rat PC12 cells transfected with zif promoter/luciferase by reporter gene assay
Assay type: functional, cell-based, PC-12
Conditions: not given
Procedure, shortened: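 Human CaSR antagonism measured by luciferase reporter gene assay in PC12h cells transfected with zif promoter/luciferase and hCaSR plasmids. IC50 values are means of two or more experiments.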

SMILES	pIC50
Cc1ccccc1[C@@H](OC[C@H](O)CNC(C)(C)Cc1ccc2ccccc2c1)C1CC1	7.08
CCC(OC[C@H](O)CNC(C)(C)Cc1ccc2ccccc2c1)c1ccccc1 (some centres not stated)	7.04
CC(OC[C@H](O)CNC(C)(C)Cc1ccc2ccccc2c1)c1ccccc1 (some centres not stated)	6.66
CC(C)(Cc1ccc2ccccc2c1)NC[C@@H](O)COc1cccc(Cl)c1C#N	7.59
CC(OC[C@H](O)CNC(C)(C)Cc1ccc2ccccc2c1)c1ccccc1[N+](=O)[O-] (some centres not stated)	6.27
CC(OC[C@H](O)CNC(C)(C)Cc1ccc2ccccc2c1)c1ccccc1Cl (some centres not stated)	6.85
CC(OC[C@H](O)CNC(C)(C)Cc1ccc2ccccc2c1)c1ccc2ccccc2c1 (some centres not stated)	6.26
CC(C)(Cc1ccc2ccccc2c1)NC[C@@H](O)COC(c1ccccc1)c1ccccc1	6.14
Cc1ccccc1C(OC[C@H](O)CNC(C)(C)Cc1ccc2ccccc2c1)C1CC1 (some centres not stated)	7.43
CC(C)(Cc1ccc2ccccc2c1)NC[C@@H](O)COC(=O)c1ccccc1	< 4.52
Cc1cccc(C(C)OC[C@H](O)CNC(C)(C)Cc2ccc3ccccc3c2)c1 (some centres not stated)	6.77
CC(C)(Cc1ccc2ccccc2c1)NC[C@@H](O)COC(c1ccccc1)C1CC1 (some centres not stated)	7.15
CC(OC[C@H](O)CNC(C)(C)Cc1ccc2ccccc2c1)c1cccc2ccccc12 (some centres not stated)	6.44
CC(C)C(OC[C@H](O)CNC(C)(C)Cc1ccc2ccccc2c1)c1ccccc1 (some centres not stated)	6.70
CCCCC(OC[C@H](O)CNC(C)(C)Cc1ccc2ccccc2c1)c1ccccc1 (some centres not stated)	6.77
CC(CCOC[C@H](O)CNC(C)(C)Cc1ccc2ccccc2c1)c1ccccc1 (some centres not stated)	6.52
Cc1ccccc1[C@H](OC[C@@H](O)CNC(C)(C)Cc1ccc2ccccc2c1)C1CC1	6.51
CC(OC[C@H](O)CNC(C)(C)Cc1ccc2ccccc2c1)c1ccccn1 (some centres not stated)	6.38
Cc1ccccc1[C@H](OC[C@H](O)CNC(C)(C)Cc1ccc2ccccc2c1)C1CC1	7.64
CC(OC[C@H](O)CNC(C)(C)Cc1ccc2ccccc2c1)c1ccccc1C#N (some centres not stated)	6.80
CC(C)(Cc1ccc2ccccc2c1)NC[C@@H](O)COC(C)(C)c1ccccc1	5.65
CC(C)(Cc1ccc2ccccc2c1)NC[C@@H](O)COC(c1ccccc1)C1CCCCC1 (some centres not stated)	6.21

Results, then the molecule that gave them:

pIC50	SMILES
6.09	CC(COC[C@H](O)CNC(C)(C)Cc1ccc2ccccc2c1)c1ccccc1 (some centres not stated)
6.12	Cc1ccccc1[C@@H](OC[C@@H](O)CNC(C)(C)Cc1ccc2ccccc2c1)C1CC1
6.24	CC(C)(Cc1ccc2ccccc2c1)NC[C@@H](O)COC(c1ccccc1)C(C)(C)C (some centres not stated)
6.36	CC(Cc1ccccc1)OC[C@H](O)CNC(C)(C)Cc1ccc2ccccc2c1 (some centres not stated)
6.66	CC(OC[C@H](O)CNC(C)(C)Cc1ccc2ccccc2c1)c1cccc(Cl)c1 (some centres not stated)
6.68	C=CC(OC[C@H](O)CNC(C)(C)Cc1ccc2ccccc2c1)c1ccccc1 (some centres not stated)
6.70	CC(C)(Cc1ccc2ccccc2c1)NC[C@@H](O)COC(c1ccccc1)C1CCCC1 (some centres not stated)
6.70	Cc1ccccc1C(C)OC[C@H](O)CNC(C)(C)Cc1ccc2ccccc2c1 (some centres not stated)
6.82	CCCC(OC[C@H](O)CNC(C)(C)Cc1ccc2ccccc2c1)c1ccccc1 (some centres not stated)
6.85	Cc1ccc(C(C)OC[C@H](O)CNC(C)(C)Cc2ccc3ccccc3c2)cc1 (some centres not stated)
6.92	COc1ccccc1C(C)OC[C@H](O)CNC(C)(C)Cc1ccc2ccccc2c1 (some centres not stated)
7.13	CC(C)(Cc1ccc2ccccc2c1)NC[C@@H](O)COC(c1ccccc1)C1CCC1 (some centres not stated)

Tested on: not listed separately
Assay: Bioavailability in rat at 10 mg/kg, po
Assay type: ADME, organism-based
Conditions: in vivo

bioavailability	SMILES
13%	Cc1ccccc1[C@H](OC[C@H](O)CNC(C)(C)Cc1ccc2ccccc2c1)C1CC1

Tested on: not listed separately
Assay: Tmax in rat at 10 mg/kg, po
Assay type: ADME, organism-based
Set-up: dose 10 mg/kg, route oral
Conditions: in vivo

Tmax	SMILES
1 h	Cc1ccccc1[C@H](OC[C@H](O)CNC(C)(C)Cc1ccc2ccccc2c1)C1CC1
